Test results published in article PMC7857643 (ACS chemical biology, 2016).
Substitutions are numbered along the chain they refer to. Several values for one entry are separate records, joined by “and”; a condition that tells them apart may be missing. Equal entries are not always repeated.

What was measured:
[1] = target: T1, recombinant human TDP2 (Homo sapiens, UniProt O95551); test: Kinetics experiments; type: biochemical
T1 sequence (O95551 1-362): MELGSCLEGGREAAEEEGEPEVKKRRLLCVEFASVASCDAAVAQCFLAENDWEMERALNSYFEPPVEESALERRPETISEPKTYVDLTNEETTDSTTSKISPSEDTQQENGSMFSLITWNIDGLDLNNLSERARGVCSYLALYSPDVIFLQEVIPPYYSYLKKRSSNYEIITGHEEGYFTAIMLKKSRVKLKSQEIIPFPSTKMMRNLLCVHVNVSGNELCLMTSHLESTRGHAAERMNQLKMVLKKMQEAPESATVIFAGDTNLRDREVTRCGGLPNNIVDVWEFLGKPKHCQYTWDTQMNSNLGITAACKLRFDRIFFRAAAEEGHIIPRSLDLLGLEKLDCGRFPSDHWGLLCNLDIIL
How it was run: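 Recombinant TDP2 at 10 pM was incubated at RT with 5, 10, 20 or 800 nM unlabeled TY19 substrate, spiked with 1 nM 32P-labeled TY19, with 0, 30, 50 or 150 nM test compound. Time-course reactions were resolved on 16% denaturing PAGE. Initial velocities from linear fits went into a Lineweaver–Burk plot.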

[2] = system: DT40 hTDP2 cells; test: Drug combination in TDP2 knockout DT40 cells complemented with human TDP2; type: cell-based, chicken
How it was run: (§1)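 DT40 cells (TDP2-knockout, with or without human TDP2 complementation) seeded at 200 cells/well and exposed continuously to the test compound plus etoposide (or camptothecin) across concentration ranges for 72 h, in triplicate. Viability read at 72 h by ATPlite luminescence after 5 min. Viability was the ATP level of treated cells over untreated cells × 100.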

[3] = target: T2, mTDP2 WT (Mus musculus, UniProt Q9JJX7); test: Recombinant TDP2 assay, mouse TDP2 wild type; type: biochemical
T2 sequence (Q9JJX7 1-370): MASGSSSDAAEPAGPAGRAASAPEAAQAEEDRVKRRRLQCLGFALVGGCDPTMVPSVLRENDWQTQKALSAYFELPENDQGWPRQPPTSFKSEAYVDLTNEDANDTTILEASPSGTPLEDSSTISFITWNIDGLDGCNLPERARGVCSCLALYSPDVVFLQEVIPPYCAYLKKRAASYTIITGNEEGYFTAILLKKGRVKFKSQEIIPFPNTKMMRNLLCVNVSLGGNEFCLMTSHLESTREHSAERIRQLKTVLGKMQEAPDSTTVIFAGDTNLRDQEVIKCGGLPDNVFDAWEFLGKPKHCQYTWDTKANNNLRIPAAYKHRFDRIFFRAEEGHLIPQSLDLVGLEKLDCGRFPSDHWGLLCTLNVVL

[4] = target: T3, mTDP2 5M (Q278R, I281T, K282R, P318T, Y321C) (Mus musculus, UniProt Q9JJX7, I281T/K282R/P318T/Q278R/Y321C); test: Recombinant TDP2 assay, mouse TDP2 5M mutant; type: biochemical
T3 sequence (Q9JJX7 1-370 Q278R/I281T/K282R/P318T/Y321C): T2 sequence (Q9JJX7 1-370) with Q278R, I281T, K282R, P318T, Y321C

[5] = system: TK6 TDP2 KO cells; test: Drug combination with etoposide in TK6 TDP2 KO cells; type: cell-based, human
[6] = system: DT40 TDP2 KO cells; test: Drug combination with etoposide in DT40 TDP2 KO cells; type: cell-based, chicken
How it was run: as §1

[7] = system: DU145 prostate cancer cells; test: Cell viability / drug combination with etoposide in DU145 cells; type: cell-based, human
[8] = system: TK6 human lymphoblastoid cells (TK6 WT); test: Drug combination with etoposide in TK6 cells; type: cell-based; details: increasing concentrations of ETP
How it was run: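 TK6 wild-type lymphoblastoid cells seeded at 10,000 cells/well and exposed continuously to the test compound combined with increasing etoposide concentrations for 72 h, in triplicate. ATPlite luminescence read at 72 h after 5 min incubation. Viability was expressed as a percentage of the ATP level in untreated cells.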

[9] = system: DT40 avian lymphoblastoid cells; test: Drug combination with etoposide in DT40 cells; type: cell-based, chicken
[10] = system: zebrafish TDP2 (zTDP2); test: Recombinant TDP2 assay, zebrafish TDP2; type: biochemical, D. rerio; details: full-length zebrafish TDP2
[11] = target: native endogenous avian TDP2 in DT40 whole cell extracts (Gallus gallus, UniProt F1NW29); test: TDP2 assay with DT40 whole cell extracts; type: biochemical, chicken; details: Supporting Information Figure 1
Sequence of native endogenous avian TDP2 in DT40 whole cell extracts (F1NW29 whole entry): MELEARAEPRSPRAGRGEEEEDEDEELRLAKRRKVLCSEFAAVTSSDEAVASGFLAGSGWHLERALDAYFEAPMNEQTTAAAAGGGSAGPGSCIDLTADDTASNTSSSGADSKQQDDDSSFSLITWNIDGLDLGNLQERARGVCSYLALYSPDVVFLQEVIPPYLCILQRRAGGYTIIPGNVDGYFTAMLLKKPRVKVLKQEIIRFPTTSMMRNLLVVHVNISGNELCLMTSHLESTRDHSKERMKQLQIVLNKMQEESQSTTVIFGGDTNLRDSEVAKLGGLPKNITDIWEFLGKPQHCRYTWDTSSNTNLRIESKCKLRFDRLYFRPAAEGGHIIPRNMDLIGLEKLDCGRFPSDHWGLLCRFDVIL

[12] = target: T4, mTDP2 8M (5M + E242G, S244A, R316G) (Mus musculus, UniProt Q9JJX7, E242G/I281T/K282R/P318T/Q278R/R316G/S244A/Y321C); test: Recombinant TDP2 assay, mouse TDP2 8M mutant; type: biochemical; details: IC50 mTDP2 8M, mouse TDP2 with eight human mutations
T4 sequence (Q9JJX7 1-370 E242G/S244A/Q278R/I281T/K282R/R316G/P318T/Y321C): T2 sequence (Q9JJX7 1-370) with E242G, S244A, Q278R, I281T, K282R, R316G, P318T, Y321C

[13] = target: T5, human cellular TDP2 in HT29 whole cell extracts (Homo sapiens, UniProt O95551); test: TDP2 assay with whole cell extracts from HT29 cells; type: biochemical; details: Supporting Information Figure 1
T5 sequence (O95551 1-362): T1 sequence (O95551 1-362)
How it was run: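 1 × 10^7 human cells were lysed 15 min on ice and spun at 12,000g for 10 min; protein was measured and extracts were stored at −80 °C. Extract at 10–20 μg/mL (30–40% cleavage) was incubated with 1 nM 32P-labeled 5′-phosphotyrosyl 18-mer DNA and test compound for 15 min at RT in pH 7.5 Tris/KCl/MgCl2 buffer. Products were run on 16% denaturing PAGE and quantified by densitometry.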

[14] = system: C. elegans TDP2 (cTDP2); test: Recombinant TDP2 assay, C. elegans TDP2; type: biochemical; details: full-length C. elegans TDP2
[15] = target: T6, mTDP2 9M (8M + H323L) (Mus musculus, UniProt Q9JJX7, E242G/H323L/I281T/K282R/P318T/Q278R/R316G/S244A/Y321C); test: biochemical
T6 sequence (Q9JJX7 1-370 E242G/S244A/Q278R/I281T/K282R/R316G/P318T/Y321C/H323L): T2 sequence (Q9JJX7 1-370) with E242G, S244A, Q278R, I281T, K282R, R316G, P318T, Y321C, H323L

[16] = target: T7, recombinant human TDP2 (REC hTDP2) (Homo sapiens, UniProt O95551); test: Recombinant TDP2 assay; type: biochemical
T7 sequence (O95551 1-362): T1 sequence (O95551 1-362)

N#Cc1ccc2cc3c(=O)[nH]c(=O)nc-3n(-c3cccc(-c4nnn[nH]4)c3)c2c1 [Compound 1, 2,4-Dioxo-10-[3-(1H-tetrazol-5-yl)phenyl]pyrimido[4,5-b]-quinoline-8-carbonitrile]
kcat ([1]; 30 nM of 1): 2.75 s⁻¹
kcat ([1]; 50 nM of 1): 2.71 s⁻¹
kcat ([1]; 150 nM of 1): 3.03 s⁻¹
mode of inhibition of hTDP2 ([1]; Lineweaver double-reciprocal plot): competitive inhibitor
synergy with camptothecin ([2]; ETP replaced by camptothecin, Supporting Information Figure 4): not observed
synergy with ETP ([2]; increasing concentrations of ETP): synergistic effect
IC50 [3]: > 111000 nM
IC50 [4]: 1200 ± 100 nM
synergy with ETP [5]: synergy was not observed
synergy with ETP [6]: synergy was greatly reduced
synergy with ETP [7]: synergistic effect
combination effect with ETP ([7]; 5 μM ETP): supra-additive effect
cells killed in combination with ETP ([7]; 1 in combination with 1 μM of ETP): over 90%
cytotoxicity by itself ([7]; up to 50 μM, 72 h): not cytotoxic
combination effect with ETP [8]: supra-additive effect
synergy with ETP [9]: showed synergy
resistance of zTDP2 to the drug [10]: at least 3 orders of magnitude
activity against native endogenous avian TDP2 in DT40 whole cell extracts [11]: active
IC50 [12]: 710 nM and 580 nM
activity against human cellular TDP2 in HT29 whole cell extracts [13]: confirmed
resistance of cTDP2 to the drug [14]: at least 3 orders of magnitude
IC50 [15]: 29 ± 10 nM

N#Cc1ccc2cc3c(=O)[nH]c(=O)nc-3n(-c3ccccc3)c2c1 [Compound 3, 2,4-Dioxo-10-phenyl-pyrimido[4,5-b]quinoline-8-carbonitrile]
synergy with ETP [7]: synergistic effect

O=c1nc2n(-c3ccc(O)cc3)c3cc(Cl)ccc3cc-2c(=O)[nH]1 [Compound 4, 8-Chloro-10-(4-hydroxyphenyl)pyrimido[4,5-b]quinoline-2,4-dione]
decrease of potency against hTDP2 ([16]; 4 relative to 2 (cyano replaced by chloro)): 27 fold

O=c1nc2n(-c3ccccc3)c3ccccc3cc-2c(=O)[nH]1 [Compound 5, 10-Phenylpyrimido[4,5-b]quinoline-2,4(3H,10H)-dione]
additional loss of potency against hTDP2 ([16]; 5 relative to 4 (chloro removed)): 18 fold

COc1cc([C@@H]2c3cc4c(cc3[C@@H](O[C@@H]3O[C@@H]5CO[C@@H](C)O[C@H]5[C@H](O)[C@H]3O)[C@H]3COC(=O)[C@H]23)OCO4)cc(OC)c1O [ETP, etoposide, reference compound]
cells killed by ETP by itself ([7]; 1 μM ETP alone): around 50%
